Source: ChEMBL document CHEMBL2440017, “Discovery of a potent, selective, and orally bioavailable histamine H3 receptor antagonist SAR110068 for the treatment of sleep-wake disorders” (Bioorg Med Chem Lett, 2013)
Activity calls are given as the source filed them. The rule behind the calls is not given here.

Key:
Histamine receptor H3 = Histamine receptor H3 (Macaca mulatta, UniProt Q865E1); test: Displacement of [3H]N-alpha-methylhistamine from rhesus monkey histamine H3 receptor expressed in CHO cells; type: cell-based
Histamine receptor H3, sequence (Q865E1 whole entry): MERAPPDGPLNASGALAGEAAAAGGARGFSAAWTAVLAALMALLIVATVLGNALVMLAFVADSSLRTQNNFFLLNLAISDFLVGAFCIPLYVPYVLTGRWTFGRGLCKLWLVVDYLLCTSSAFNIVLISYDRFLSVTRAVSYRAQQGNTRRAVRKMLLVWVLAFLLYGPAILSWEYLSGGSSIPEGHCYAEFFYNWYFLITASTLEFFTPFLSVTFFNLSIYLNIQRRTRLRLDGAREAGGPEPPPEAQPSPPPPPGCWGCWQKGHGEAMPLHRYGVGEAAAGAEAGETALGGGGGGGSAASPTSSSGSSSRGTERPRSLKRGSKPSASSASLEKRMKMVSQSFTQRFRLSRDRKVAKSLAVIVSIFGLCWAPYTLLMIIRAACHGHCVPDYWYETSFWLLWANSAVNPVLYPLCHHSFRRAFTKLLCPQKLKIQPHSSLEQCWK
In short: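 Membranes from CHO cells stably expressing rhesus monkey H3 receptor. Competition binding against [3H]N-α-methylhistamine; Ki values are means of three or more determinations.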

Rattus norvegicus [1] = test: Awakening activity in rat assessed as increased wakefulness at 10 mg/kg, po after 1 hr; type: functional, organism-based; set-up: dose 10 mg/kg
In short: (§1)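 Rats given compound orally at 3 or 10 mg/kg, or reference drugs i.p. or p.o. at 10 mg/kg. EEG recorded during the light phase and scored as wakefulness, slow wave sleep and REM sleep. Time-course analysis of the effects.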

Rattus norvegicus [2] = test: Awakening activity in rat assessed as increased wakefulness at 10 mg/kg, po; type: functional, organism-based; set-up: dose 10 mg/kg
Rattus norvegicus [3] = test: Awakening activity in rat assessed as decrease in slow wave and REM sleep at 10 mg/kg, po; type: functional, organism-based; set-up: dose 10 mg/kg
Rattus norvegicus [4] = test: Awakening activity in rat assessed as increased wakefulness at 10 mg/kg, ip after 3 hrs; type: functional, organism-based; set-up: dose 10 mg/kg; in short: as §1
Rattus norvegicus [5] = test: Awakening activity in rat assessed as decrease of theta rhythm at 10 mg/kg, po after 3 to 4 hrs; type: functional, organism-based; set-up: dose 10 mg/kg
Rattus norvegicus [6] = test: Awakening activity in rat assessed as increased wakefulness at 10 mg/kg, po after 3 to 4 hrs; type: functional, organism-based; set-up: dose 10 mg/kg; in short: as §1

Row | Compound | Ki (Histamine receptor H3) | further results
1 | CC(=O)N1CCCC1C(=O)Nc1ccc(N2CCC(N3CCCC3C)C2)cc1 (mixture of isomers) | 14.1 nM | –
2 | Cc1cc(N2CC[C@H](N3CCC[C@@H]3C)C2)ccc1NC(=O)C1CC2CCC1C2 (some centres not stated) | 0.55 nM | –
3 | CNC(=O)c1ccc(Oc2ccc3c(c2)CCN(C2CCC2)CC3)nc1 | – | Activity (Rattus norvegicus [1]): Active
4 | Cc1cc(N2CCC(N3CCCC3C)C2)ccc1NC(=O)C1CCCO1 (mixture of isomers) | 7.34 nM | –
5 | Cc1cc(N2CC[C@H](N3CCC[C@@H]3C)C2)ccc1NC(=O)C1C(C)(C)C1(C)C | 0.55 nM | –
6 | Cc1cc(N2CCC(N3CCCC3C)C2)ccc1NC(=O)C1CC2CCC1C2 (mixture of isomers) | 19.9 nM | –
7 | Cc1cc(N2CC[C@@H](N3CCC[C@@H]3C)C2)ccc1NC(=O)C1CCOCC1 (racemic) | 3.9 nM | –
8 | Cc1cc(N2CC[C@H](N3CCC[C@@H]3C)C2)ccc1NC(=O)C1CCCO1 (some centres not stated) | 7.33 nM | –
9 | Cc1cc(NC(=O)C2CC3CCC2C3)ccc1N1CCC(N2CCCC2C)C1 (mixture of isomers) | 130 nM | –
10 | CC1CCCN1C1CCN(c2ccc(NC(=O)C3CC4CCC3C4)cc2)C1 (configuration not stated) | 15.7 nM | –
11 | S=C(NC1CCCCC1)N1CCC(c2cnc[nH]2)CC1 | – | Activity (Rattus norvegicus [2]): Active; Activity (Rattus norvegicus [3]): Active
12 | Cc1cc(N2CC[C@H](N3CCC[C@@H]3C)C2)ccc1NC(=O)CC1CCCC1 | 0.85 nM | –
13 | O=C(c1ccc(OCCCc2c[nH]cn2)cc1)C1CC1 | – | Activity (Rattus norvegicus [4]): Active
14 | CC1CCCN1C1CCN(c2ccc(NC(=O)C3CCCO3)cc2)C1 (mixture of isomers) | 8.7 nM | –
15 | Cc1cc(N2CCC(N3CCCC3C)C2)ccc1NC(=O)C1CCCCC1 (mixture of isomers) | 9 nM | –
16 | C[C@@H]1CCCN1CCc1cc2cc(-c3ccc(C#N)cc3)ccc2o1 | – | Activity (Rattus norvegicus [5]): Active; Activity (Rattus norvegicus [6]): Active
17 | Cc1cc(NC(=O)C2CCCO2)ccc1N1CCC(N2CCCC2C)C1 (mixture of isomers) | 17 nM | –
18 | CC(=O)N1CCCC1C(=O)Nc1ccc(N2CCC(N3CCCC3C)C2)cc1C (mixture of isomers) | 57.7 nM | –
19 | Cc1cc(N2CC[C@H](N3CCC[C@@H]3C)C2)ccc1NC(=O)C1CCCCC1 | 0.39 nM | –
20 | CC(=O)N1CCCC1C(=O)Nc1ccc(N2CCC(N3CCCC3C)C2)c(C)c1 (mixture of isomers) | 44.9 nM | –
